# ChEMBL document CHEMBL1144069, “Cytotoxic activities of hypocretenolides from Leontodon hispidus” (J Nat Prod, 1999)
# Active and inactive are the calls of the source. The calls are words filed in the database; no cut-off is given here.
# Tests used:
# [1] = Cytotoxicity against human GTB cells after 5 hrs by MTT assay; assay type: functional, cell-based
# Method in brief: (§1)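 Leukemic cells at 0.5 × 10^6 cells/mL in RPMI were exposed to 0.01–2.00 µM compound (0.1% final DMSO) at 37 °C and 5% CO2. Viability was measured as MTT formazan, dissolved in DMSO and read at 550 and 630 nm. Three wells per point, on three separate days (n = 9). IC50 was taken graphically from per-experiment dose curves.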
# [2] = system: HL-60; assay: Cytotoxicity against human HL-60 cells after 5 hrs by MTT assay; assay type: functional, cell-based; details: HL-60, 5 h; method in brief: as §1
# [3] = system: A-431; assay: Cytotoxicity against human A431 cells after 24 hrs by [3H]thymidine incorporation assay; assay type: functional, cell-based
# Method in brief: (§2)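 Adherent tumor cells (100 µL at 1 × 10^6 cells/mL) were overlaid with 100 µL of medium containing compound in the 0.25–4.00 µM range (0.1% final DMSO). The medium control had no compound. Cells were incubated for 24, 48 or 72 h at 37 °C and 5% CO2, then pulsed 24 h with 3H-thymidine. They were harvested onto glass filters and counted by liquid scintillation. Three wells per point, on three separate days (n = 9). IC50 was taken graphically.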
# [4] = system: A-431; assay: Cytotoxicity against human A431 cells after 48 hrs by [3H]thymidine incorporation assay; assay type: functional, cell-based; method in brief: as §2
# [5] = system: A-431; assay: Cytotoxicity against human A431 cells after 72 hrs by [3H]thymidine incorporation assay; assay type: functional, cell-based; method in brief: as §2
# [6] = system: HEp-2; assay: Cytotoxicity against human HEP2 cells after 24 hrs by [3H]thymidine incorporation assay; assay type: functional, cell-based; method in brief: as §2
# [7] = system: HEp-2; assay: Cytotoxicity against human HEP2 cells after 48 hrs by [3H]thymidine incorporation assay; assay type: functional, cell-based; method in brief: as §2
# [8] = system: HEp-2; assay: Cytotoxicity against human HEP2 cells after 72 hrs by [3H]thymidine incorporation assay; assay type: functional, cell-based; method in brief: as §2
# [9] = system: MCF7; assay: Cytotoxicity against human MCF7 cells after 24 hrs by [3H]thymidine incorporation assay; assay type: functional, cell-based; method in brief: as §2
# [10] = system: MCF7; assay: Cytotoxicity against human MCF7 cells after 48 hrs by [3H]thymidine incorporation assay; assay type: functional, cell-based; method in brief: as §2
# [11] = system: MCF7; assay: Cytotoxicity against human MCF7 cells after 72 hrs by [3H]thymidine incorporation assay; assay type: functional, cell-based; method in brief: as §2
# [12] = system: OVCAR-3; assay: Cytotoxicity against human OVCAR-3 cells after 24 hrs by [3H]thymidine incorporation assay; assay type: functional, cell-based; method in brief: as §2
# [13] = system: OVCAR-3; assay: Cytotoxicity against human OVCAR-3 cells after 48 hrs by [3H]thymidine incorporation assay; assay type: functional, cell-based; method in brief: as §2
# [14] = system: OVCAR-3; assay: Cytotoxicity against human OVCAR-3 cells after 72 hrs by [3H]thymidine incorporation assay; assay type: functional, cell-based; method in brief: as §2
# [15] = Cytotoxicity against human SK MEL28 cells after 24 hrs by [3H]thymidine incorporation assay; assay type: functional, cell-based; details: SK-MEL-28; method in brief: as §2
# [16] = Cytotoxicity against human SK MEL28 cells after 48 hrs by [3H]thymidine incorporation assay; assay type: functional, cell-based; details: SK-MEL-28; method in brief: as §2
# [17] = Cytotoxicity against human SK MEL28 cells after 72 hrs by [3H]thymidine incorporation assay; assay type: functional, cell-based; details: SK-MEL-28; method in brief: as §2
# [18] = Cytotoxicity against human SK37 cells after 24 hrs by [3H]thymidine incorporation assay; assay type: functional, cell-based; method in brief: as §2
# [19] = Cytotoxicity against human SK37 cells after 48 hrs by [3H]thymidine incorporation assay; assay type: functional, cell-based; method in brief: as §2
# [20] = Cytotoxicity against human SK37 cells after 72 hrs by [3H]thymidine incorporation assay; assay type: functional, cell-based; method in brief: as §2
# [21] = system: SW872; assay: Cytotoxicity against human SW872 cells after 24 hrs by [3H]thymidine incorporation assay; assay type: functional, cell-based; method in brief: as §2
# [22] = system: SW872; assay: Cytotoxicity against human SW872 cells after 48 hrs by [3H]thymidine incorporation assay; assay type: functional, cell-based; method in brief: as §2
# [23] = system: SW872; assay: Cytotoxicity against human SW872 cells after 72 hrs by [3H]thymidine incorporation assay; assay type: functional, cell-based
# Method in brief: (§3)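 Adherent tumour cells at 1 × 10^6 cells/mL (100 µL per well) overlaid with an equal volume of medium carrying test substance across 0.25–4.00 µM. Medium-only controls. Incubated 24, 48 or 72 h at 37 °C, 5% CO2, then pulsed 24 h with 3H-thymidine and harvested onto glass filters for scintillation counting. Final DMSO 0.1%. Triplicate wells, three days (n = 9). IC50 read graphically from each experiment's dose curve.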
# [24] = system: ZR-75-1; assay: Cytotoxicity against human ZR-75-1 cells after 24 hrs by [3H]thymidine incorporation assay; assay type: functional, cell-based; method in brief: as §3
# [25] = system: ZR-75-1; assay: Cytotoxicity against human ZR-75-1 cells after 48 hrs by [3H]thymidine incorporation assay; assay type: functional, cell-based; method in brief: as §3
# [26] = system: ZR-75-1; assay: Cytotoxicity against human ZR-75-1 cells after 72 hrs by [3H]thymidine incorporation assay; assay type: functional, cell-based; method in brief: as §3
# [27] = system: CD34+ cell; assay: Antiproliferative activity against CSF and human recombinant erythropoietin-induced human CD34+ cells proliferation assessed as inhibition of BFU-erythroid formation at 1 uM after 12 days by clonogenic assay; assay type: functional, cell-based
# Method in brief: (§4)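 Human CD34+ cells were immunomagnetically selected from mononuclear cells, with purity checked by FACS. They were plated at 2 × 10^3 cells/dish in Iscove's 0.8% methylcellulose with 30% FCS. Stimulation used 3 U/mL rhEPO plus 10% agar-stimulated leukocyte-conditioned medium. Final concentrations were 0.25–2.00 µM. Dishes were run in duplicate and repeated once (n = 4). CFU-E and mature BFU-E were scored at 12 days; primitive BFU-E and CFU-GM (>50 cells) at 18 days. IC50 was read graphically.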
# [28] = system: CD34+ cell; assay: Antiproliferative activity against CSF and human recombinant erythropoietin-induced human CD34+ cells proliferation assessed as inhibition of CFU-erythroid formation at 1 uM after 12 days by clonogenic assay; assay type: functional, cell-based; method in brief: as §4
# [29] = Antiproliferative activity against CSF and human recombinant erythropoietin-induced human CD34+ cells proliferation assessed as inhibition of BFU-erythroid formation at 0.5 uM after 12 days by clonogenic assay; assay type: functional, CD34+ cell; design: scale not given: the % may be the effect or the level left; method in brief: as §4
# [30] = Antiproliferative activity against CSF and human recombinant erythropoietin-induced human CD34+ cells proliferation assessed as inhibition of CFU-erythroid formation at 0.5 uM after 12 days by clonogenic assay; assay type: functional, CD34+ cell; design: scale not given: the % may be the effect or the level left; method in brief: as §4
# [31] = system: CD34+ cell; assay: Antiproliferative activity against CSF and human recombinant erythropoietin-induced human CD34+ cells proliferation assessed as inhibition of BFU-erythroid formation after 12 days by clonogenic assay; assay type: functional, cell-based; method in brief: as §4
# [32] = (§5) Antiproliferative activity against CSF and human recombinant erythropoietin-induced human CD34+ cells proliferation assessed as inhibition of CFU-erythroid formation after 12 days by clonogenic assay; assay type: functional, CD34+ cell; method in brief: as §4
# [33] = system: CD34+ cell; assay: as §5; assay type: functional; method in brief: as §4
# [34] = system: CD34+ cell; assay: Antiproliferative activity against CSF and human recombinant erythropoietin-induced human CD34+ cells proliferation assessed as inhibition of CFU-GM formation after 18 days by clonogenic assay
# [35] = Antiproliferative activity against CSF and human recombinant erythropoietin-induced human CD34+ cells proliferation assessed as inhibition of CFU-GM formation at 0.5 uM after 18 days by clonogenic assay; design: scale not given: the % may be the effect or the level left
structure (smiles),measurement,setting,value
C=C(C(=O)O[C@@H]1[C@@H](O)[C@H](O)[C@@H](OCC2=C3C(=O)C=C(C)[C@@]34C[C@@H](CC2)C(=C)C(=O)O4)O[C@H]1CO)[C@@H]1CCC(CO)=C2C(=O)C=C(C)[C@@]2(O)C1,IC50,[1],70 nM
same,IC50,[2],100 nM
same,IC50,[3],700 nM
same,IC50,[4],700 nM
same,IC50,[5],500 nM
same,IC50,[6],800 nM
same,IC50,[7],700 nM
same,IC50,[8],600 nM
same,IC50,[9],500 nM
same,IC50,[10],300 nM
same,IC50,[11],400 nM
same,IC50,[12],900 nM
same,IC50,[13],1000 nM
same,IC50,[14],1000 nM
same,IC50,[15],1300 nM
same,IC50,[16],900 nM
same,IC50,[17],400 nM
same,IC50,[18],1300 nM
same,IC50,[19],900 nM
same,IC50,[20],700 nM
same,IC50,[21],1500 nM
same,IC50,[22],1400 nM
same,IC50,[23],1400 nM
same,IC50,[24],300 nM
same,IC50,[25],300 nM
same,IC50,[26],500 nM
same,Activity,[27],Active
same,Activity,[28],Active
same,Activity,[29],60%
same,Activity,[30],60%
same,Activity,[31],Dose-dependent effect
same,IC100,[32],2 µM
same,Activity,[33],Dose-dependent effect
same,Activity,[34],Dose-dependent effect
same,Activity,[35],60%
